Compound activity (PubChem BioAssay)
Only some compounds are listed: those with a hit (about 1.5% of all), similar ones and a draw of the others.
APJ ag: APJ receptor agonism | P35414 | CHO-K1 APJ PathHunter beta-arrestin, luminescence; 0% DMSO wells, 100% apelin | activation, % at 20 µM | hit rate 0.11% among 330,000 | AID 2520;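 active = activation more than six SD over the plate average, tested at 20 µM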;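 note: 0% = DMSO alone and 100% = apelin-13 at 10 nM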
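system = engineered CHO-K1 APJ arrestin reporter cells | input = 1000 cells per well | timing = overnight seeding, 90 min compound at 25 °C, 1 h detection | measured by = enzyme-fragment complementation luminescence | read-out = beta-arrestin recruitment to APJ as agonist activity, luminescent signal | control set = negative DMSO alone, positive Apelin-13 at 10 nM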
CCR6 antagonist: blocks CCL20-driven beta-arrestin recruitment at human CCR6; inhibition, % at 20 µM; CHO-K1 CCR6 PathHunter beta-arrestin, luminescence, CCL20-stimulated; hit rate 0.49% among 340,000; AID 493098;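 active = compounds whose inhibition of the agonist-driven luminescence signal at 20 µM reaches about 50%, limit read from the data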;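 note: cells stimulated with CCL20 at 14 nM final; plate controls were DMSO with CCL20 for no effect and DMSO without agonist for full effect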
CXCR6 block: CXCR6 (human) receptor inhibition; O00574; CHO-K1 PathHunter CXCR6 beta-arrestin, luminescence; hit rate 0.36% among 360,000; inhibition, % at 20 µM; AID 602244; in the data active = inhibition above about 34%, passing the limit was not always enough;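 note: antagonist mode with CXCL16 agonist at 10 nM final; 0% = 10 nM CXCL16 with DMSO and 100% = unstimulated wells without agonist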
EBI2 block: EBI2 (human) antagonism. inhibition, % at 5 µM. EBI2 beta-arrestin recruitment, luminescence, 7a,25-OHC stimulated. AID 651636. P32249. hit rate 0.81% among 360,000; in the data active = inhibition above about 38%;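 note: enzyme fragment complementation signal reports receptor beta-arrestin coupling in cells; 0% = agonist plus DMSO wells and 100% = wells without agonist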
Target sequence (P32249 whole entry, looked up, the tested form may be a part): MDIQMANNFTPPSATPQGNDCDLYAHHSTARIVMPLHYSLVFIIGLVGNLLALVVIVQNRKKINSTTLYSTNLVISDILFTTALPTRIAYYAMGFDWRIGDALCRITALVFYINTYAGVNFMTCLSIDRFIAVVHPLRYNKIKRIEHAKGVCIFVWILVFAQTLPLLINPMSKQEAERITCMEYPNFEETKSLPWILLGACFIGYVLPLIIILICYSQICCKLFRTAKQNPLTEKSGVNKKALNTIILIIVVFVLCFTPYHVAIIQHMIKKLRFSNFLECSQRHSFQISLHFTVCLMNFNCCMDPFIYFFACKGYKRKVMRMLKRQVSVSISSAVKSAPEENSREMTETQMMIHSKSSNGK
APJ antagonist: antagonists of human APJ apelin receptor | P35414 | CHO-K1 APJ beta-arrestin complementation, luminescence | inhibition, % at 20 µM | hit rate 0.32% among 330,000 | AID 2521;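 active = inhibition above about 40% at 20 µM, limit read from the data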;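 note: cells challenged with 10 nM apelin-13 agonist together with compound; plate controls were apelin-13 plus DMSO wells for no effect and DMSO wells lacking apelin-13 for full effect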
* = called active by the depositor; / = no result shown.

SMILES	APJ ag	CCR6 antagonist	CXCR6 block	EBI2 block	APJ antagonist
Cc1cc(C)cc(NC(=O)CCn2cnc3cc(C)c(C)cc32)c1	-4	7	2	2	25
CN(CCc1ccccc1)C(=O)c1cccc(NC(=O)Cc2cccc(NC(=O)C3CCN(C(=O)c4ccccc4)CC3)c2)c1	/	2	6	18	/
CCCN1/C(=C2/SC(=S)N(CC)C2=O)C=Cc2ccccc21	-9	54*	34	3	37
CCOC(=O)C1CCCN(C(=O)c2ccc3c(c2)C(C)(C)CCC3(C)C)CC1 (stereo unspecified)	/	/	2	8	/
O=C1Nc2ccccc2C1Cc1ccccc1 (stereo unspecified)	-3	-9	7	2	-5
O=C(CCCN1C(=O)/C(=C/c2ccccc2Cl)SC1=S)NNC(=O)c1ccc(Cl)cc1	-3	17	8	60*	-1
CCOc1ccc(/C=C/C2=NNC(=O)CC2)cc1	-1	13	-6	-10	-9
COc1ccc(C(=O)N2CCN(c3ccc(C)cc3)CC2)cc1OC	0	-9	2	17	-9
CC(C)c1ccc(C(CC(=O)O)N2Cc3ccccc3C2=O)cc1 (stereo unspecified)	4	-14	-21	2	-22
CCn1cc(C(=O)N2CCCC(C(=O)c3cccc(C(F)(F)F)c3)C2)cn1 (stereo unspecified)	/	/	1	9	/
O=c1nc2s/c(=C\c3ccc(-c4ccccc4[N+](=O)[O-])o3)c(=O)n2nc1-c1ccccc1	/	58*	0	-6	/
N#Cc1nccnc1S(=O)(=O)c1cccs1	-3	23	/	/	56*
COc1cc2nc(C3CCC3)nc(N3CCN(c4ccccn4)CC3)c2cc1OC	-4	35	24	52*	25
CN1CCc2nc(SCc3ccc(Cl)cc3)c(C#N)c(-c3cccs3)c2C1	-1	74*	/	/	27
CC(=O)OC[C@@H]1CN(Cc2ccccc2)C[C@H](n2cnc3c(NC4CCCC4)ncnc32)O1	/	/	-12	10	/
C[N+]1=C(/C=C/Nc2ccccc2Cl)C(C)(C)c2ccccc21	1	23	-8	-1	-7
Cc1cc(C(=O)N2CCN(Cc3ccc4c(c3)OCO4)CC2)on1	-5	-1	1	-9	-5
Oc1ccc(CN2CCc3ccccc3C2)c2cccnc12	-6	44	27	67*	21
O=C(NC(=S)N(CCCCO)C1CCCCC1)c1sc2ccccc2c1Cl	-5	67*	18	4	31
O=C(NC(=S)Nc1ccccc1)c1cc(-c2ccccc2)nc2ccccc12	-6	55*	29	5	35
COc1ccc(/C(C)=N/Nc2ncc(Cl)cc2Cl)c(O)c1	-1	22	2	43*	11
Cc1cccc(CNC(=O)c2sc(=O)n(Cc3ccc(S(C)(=O)=O)cc3)c2C)c1	/	/	0	0	/
Cc1ncc(CN=Cc2ccc(Cl)cc2)c(N)n1	-3	10	-8	-3	-13
CC(=O)N(C1=C(Cl)C(=O)c2ccccc2C1=O)C1CCCCC1	8	115*	40*	8	-10
COc1ccc2nc(C)cc(SCC(=O)N/N=C/c3ccc(O)c(O)c3)c2c1	-1	18	-6	-5	-23
SMILES	APJ ag	CCR6 antagonist	CXCR6 block	EBI2 block	APJ antagonist
C=C(C)c1cccc(C(C)(C)NC(=O)Nc2ccc(OC)cc2)c1	-2	-5	7	0	-3
O=C(N/N=C\c1cc(Cl)ccc1O)c1ccc(S(=O)(=O)N2CCCCC2)cc1	1	16	-5	49*	-13
C=CC(=O)N1C/C(=C/c2ccc(Cl)cc2)C(=O)/C(=C\c2ccc(Cl)cc2)C1	/	62*	50*	75*	/
CC(C)(C)c1ccc(S(=O)(=O)/N=C2\C=C(NS(=O)(=O)c3ccccc3)C(=O)c3ccccc32)cc1	-4	50*	28	-3	0
COc1ccc(CN2CN(c3ccc(Cl)cc3)C(=O)N(n3cnnc3)C2)cc1	-5	-16	44*	-4	24
CC1=NN(c2ccccc2)C(=O)/C1=C/C=C/c1ccc(N(C)C)cc1	/	89*	71*	56*	/
O=C1Nc2ccccc2C(=O)N(c2ccc3c(c2)OCCO3)C1C(=O)NC1CC1 (stereo unspecified)	/	/	/	-9	/
Cc1cccc(OCCOC(=O)C2CCN(S(=O)(=O)c3ccc(C)c(C)c3)CC2)c1	-1	26	13	22	-13
